The source of these data is publication PMC4136711 (Journal of Medicinal Chemistry, 2014).

One assay concerns the target PRC2 complex (Homo sapiens, UniProt Q15910). The experiment in a line: Selectivity assay. As to conditions: read-out: estimated IC50 PRC2. Type of assay: biochemical. The procedure, abridged:
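Tritium-labelled methyl transfer from 3H-SAM to peptide substrate, with substrates near their Km values for the enzyme. Test compound ranged from 100 nM to 100 μM. Reactions were quenched with 7.5 M guanidine hydrochloride, diluted in 20 mM Tris pH 8.0, and captured on FlashPlates for 1 h before counting CPM. The no-compound signal defined 100% activity and the no-enzyme signal defined 0%.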

Another assay deals with L3MBTL1 (Homo sapiens, UniProt Q9Y468). The settings on record: methyllysine reader protein.
Chain of L3MBTL1 (Q9Y468 whole entry, species assumed): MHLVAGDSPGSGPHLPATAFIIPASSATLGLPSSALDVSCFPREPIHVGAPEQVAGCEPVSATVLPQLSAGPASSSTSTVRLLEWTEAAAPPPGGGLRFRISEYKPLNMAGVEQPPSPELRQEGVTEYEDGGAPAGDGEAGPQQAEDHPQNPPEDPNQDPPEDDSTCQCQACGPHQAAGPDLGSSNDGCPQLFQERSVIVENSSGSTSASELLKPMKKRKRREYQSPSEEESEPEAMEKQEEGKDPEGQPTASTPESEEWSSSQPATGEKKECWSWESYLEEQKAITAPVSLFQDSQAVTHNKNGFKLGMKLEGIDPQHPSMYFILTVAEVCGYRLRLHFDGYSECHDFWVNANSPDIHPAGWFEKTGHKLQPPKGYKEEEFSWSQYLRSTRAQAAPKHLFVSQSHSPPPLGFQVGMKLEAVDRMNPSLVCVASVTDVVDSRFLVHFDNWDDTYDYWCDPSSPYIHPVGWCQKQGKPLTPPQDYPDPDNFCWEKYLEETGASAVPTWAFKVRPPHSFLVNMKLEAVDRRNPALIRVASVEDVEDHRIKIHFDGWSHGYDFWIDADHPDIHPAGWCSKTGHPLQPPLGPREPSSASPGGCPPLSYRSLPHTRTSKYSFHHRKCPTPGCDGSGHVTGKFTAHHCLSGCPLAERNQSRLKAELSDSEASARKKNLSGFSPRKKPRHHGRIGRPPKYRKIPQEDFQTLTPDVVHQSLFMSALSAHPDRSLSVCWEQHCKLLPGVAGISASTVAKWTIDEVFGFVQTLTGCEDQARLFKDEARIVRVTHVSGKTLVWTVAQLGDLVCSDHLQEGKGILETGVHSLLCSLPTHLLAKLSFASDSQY
Another assay addresses T1, SETD8 (Homo sapiens, UniProt Q9NQR1).
T1 sequence (Q9NQR1 257-378 limits assumed): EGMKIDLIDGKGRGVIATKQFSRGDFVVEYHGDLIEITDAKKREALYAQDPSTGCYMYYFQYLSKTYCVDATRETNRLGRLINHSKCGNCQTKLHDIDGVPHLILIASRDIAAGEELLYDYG
Type of assay: binding.

The structures appear in SMILES notation.

Chain of PRC2 complex (Q15910 whole entry): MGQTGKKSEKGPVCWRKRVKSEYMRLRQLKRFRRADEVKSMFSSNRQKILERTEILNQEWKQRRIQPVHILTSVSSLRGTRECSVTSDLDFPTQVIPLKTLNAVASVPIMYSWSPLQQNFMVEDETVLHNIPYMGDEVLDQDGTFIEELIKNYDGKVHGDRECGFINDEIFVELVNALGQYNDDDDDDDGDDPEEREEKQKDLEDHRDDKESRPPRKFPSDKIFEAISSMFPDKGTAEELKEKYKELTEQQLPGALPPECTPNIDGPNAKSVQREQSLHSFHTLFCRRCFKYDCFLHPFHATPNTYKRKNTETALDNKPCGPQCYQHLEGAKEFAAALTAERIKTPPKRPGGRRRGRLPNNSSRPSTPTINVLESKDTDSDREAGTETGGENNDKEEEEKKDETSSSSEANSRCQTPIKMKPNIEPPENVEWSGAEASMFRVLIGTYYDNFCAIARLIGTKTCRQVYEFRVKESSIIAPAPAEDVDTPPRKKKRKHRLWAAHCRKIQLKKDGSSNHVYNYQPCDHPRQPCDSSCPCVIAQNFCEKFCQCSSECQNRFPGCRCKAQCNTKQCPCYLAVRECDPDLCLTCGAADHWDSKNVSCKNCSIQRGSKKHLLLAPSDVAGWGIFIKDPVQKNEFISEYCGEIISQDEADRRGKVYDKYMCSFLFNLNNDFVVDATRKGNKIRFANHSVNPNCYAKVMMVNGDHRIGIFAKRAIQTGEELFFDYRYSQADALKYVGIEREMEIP
Chain of PRC2 complex (O75530 whole entry partner): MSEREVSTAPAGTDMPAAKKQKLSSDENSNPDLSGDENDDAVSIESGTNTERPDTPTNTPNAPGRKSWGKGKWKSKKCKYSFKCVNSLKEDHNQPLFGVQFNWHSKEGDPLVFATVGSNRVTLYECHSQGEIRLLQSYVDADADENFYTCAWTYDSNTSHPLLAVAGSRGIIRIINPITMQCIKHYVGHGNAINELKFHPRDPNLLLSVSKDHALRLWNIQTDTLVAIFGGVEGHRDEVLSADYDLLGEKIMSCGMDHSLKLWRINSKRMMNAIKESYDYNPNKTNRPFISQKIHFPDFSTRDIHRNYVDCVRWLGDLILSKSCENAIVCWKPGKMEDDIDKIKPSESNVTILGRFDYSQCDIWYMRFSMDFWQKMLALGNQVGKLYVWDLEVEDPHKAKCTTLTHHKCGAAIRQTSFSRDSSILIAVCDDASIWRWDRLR
Chain of PRC2 complex (Q15022 whole entry partner): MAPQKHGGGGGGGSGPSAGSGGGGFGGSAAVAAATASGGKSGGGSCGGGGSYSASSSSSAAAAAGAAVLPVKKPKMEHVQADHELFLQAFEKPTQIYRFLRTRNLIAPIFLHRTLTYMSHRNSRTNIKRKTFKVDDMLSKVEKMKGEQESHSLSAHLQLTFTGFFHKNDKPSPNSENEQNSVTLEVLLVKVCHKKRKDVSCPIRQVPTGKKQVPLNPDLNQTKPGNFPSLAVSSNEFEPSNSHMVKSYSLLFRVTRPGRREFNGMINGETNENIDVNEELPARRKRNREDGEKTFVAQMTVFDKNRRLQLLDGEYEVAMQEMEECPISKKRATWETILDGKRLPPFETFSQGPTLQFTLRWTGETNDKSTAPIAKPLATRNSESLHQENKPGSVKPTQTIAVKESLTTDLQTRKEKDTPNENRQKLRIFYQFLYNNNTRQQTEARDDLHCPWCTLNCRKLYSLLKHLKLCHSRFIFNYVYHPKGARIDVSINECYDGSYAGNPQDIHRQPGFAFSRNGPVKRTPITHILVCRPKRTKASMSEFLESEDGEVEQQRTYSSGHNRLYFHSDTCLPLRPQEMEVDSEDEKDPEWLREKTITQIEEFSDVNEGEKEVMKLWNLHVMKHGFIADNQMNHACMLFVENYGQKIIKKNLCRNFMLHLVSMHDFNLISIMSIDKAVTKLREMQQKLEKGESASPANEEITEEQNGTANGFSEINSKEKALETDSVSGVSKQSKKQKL

In the case of `COc1cc2nc(N3CCCC3)nc(NCCCCCN3CCCC3)c2cc1OC` [Compound 1, 6,7-Dimethoxy-2-(pyrrolidin-1-yl)-N-(5-(pyrrolidin-1-yl)pentyl)quinazolin-4-amine], at PRC2 complex, the potency estimated from few doses is greater than 50 µM. In addition, on L3MBTL1, the “Activity for L3MBTL1” value is recorded as “no appreciable activity”.
As to `COc1cc2nc(N3CCCC3)nc(N(C)CCCCCN3CCCC3)c2cc1OC` [Compound 14, 6,7-Dimethoxy-N-methyl-2-(pyrrolidin-1-yl)-N-(5-(pyrrolidin-1-yl)pentyl)quinazolin-4-amine], on SETD8, the “Displacement of FITC-labeled H4K20me peptide (FP), in words” value is reported as “did not displace the peptide”.
